From article PMC3969088 (British Journal of Pharmacology, 2014)
Where no end group is shown, it is not given here.

Key:
[1] = molecular target: AM2 receptor, CLR I52A (HA-CLR I52A with RAMP3) (human) (UniProt Q16602)
[2] = molecular target: AM2 receptor, CLR Q45A (HA-CLR Q45A with RAMP3) (human) (UniProt Q16602)
[3] = molecular target: AM2 receptor, CLR Q33A (HA-CLR Q33A with RAMP3) (human) (UniProt Q16602)
[4] = molecular target: AM2 receptor, CLR I41A (HA-CLR I41A with RAMP3) (human) (UniProt Q16602)
[5] = molecular target: AM2 receptor, CLR T37A (HA-CLR T37A with RAMP3) (human) (UniProt Q16602)
[6] = molecular target: AM2 receptor, CLR I32A (HA-CLR I32A with RAMP3) (human) (UniProt Q16602)
[7] = molecular target: AM2 receptor, CLR M42A (HA-CLR M42A with RAMP3) (human) (UniProt Q16602)
[8] = molecular target: AM2 receptor, CLR G35A (HA-CLR G35A with RAMP3) (human) (UniProt Q16602)
[9] = molecular target: AM2 receptor, wild type (HA-CLR with RAMP3) (human) (UniProt Q16602)
[10] = molecular target: AM2 receptor, CLR V36A (HA-CLR V36A with RAMP3) (human) (UniProt Q16602)
[11] = molecular target: AM2 receptor, CLR L34A (HA-CLR L34A with RAMP3) (human) (UniProt Q16602)
[12] = molecular target: AM1 receptor, CLR I52A (HA-CLR I52A with FLAG-RAMP2) (human) (UniProt Q16602)
[13] = molecular target: AM1 receptor, CLR V36A (HA-CLR V36A with FLAG-RAMP2) (human) (UniProt Q16602)
[14] = molecular target: AM1 receptor, CLR M42A (HA-CLR M42A with FLAG-RAMP2) (human) (UniProt Q16602)
[15] = molecular target: AM1 receptor, CLR L34A (HA-CLR L34A with FLAG-RAMP2) (human) (UniProt Q16602)
[16] = molecular target: AM1 receptor, CLR I32A (HA-CLR I32A with FLAG-RAMP2) (human) (UniProt Q16602)
[17] = molecular target: AM1 receptor, CLR G35A (HA-CLR G35A with FLAG-RAMP2) (human) (UniProt Q16602)
[18] = molecular target: AM1 receptor, CLR Q33A (HA-CLR Q33A with FLAG-RAMP2) (human) (UniProt Q16602)
[19] = molecular target: AM1 receptor, RAMP2 E101A (HA-CLR with FLAG-RAMP2 E101A) (human) (UniProt Q16602)
[20] = molecular target: AM2 receptor, RAMP3 W84F (HA-CLR with RAMP3 W84F) (human) (UniProt Q16602)
[21] = molecular target: AM2 receptor, RAMP3 W84A (HA-CLR with RAMP3 W84A) (human) (UniProt Q16602)
[22] = molecular target: AM2 receptor, wild type (HA-CLR with RAMP3) (human) (UniProt Q16602); remark: listed apart in the source
[23] = molecular target: CGRP receptor, CLR L34A (HA-CLR L34A with RAMP1) (UniProt Q16602)
[24] = molecular target: CGRP receptor, wild type (HA-CLR with RAMP1) (UniProt Q16602)
[25] = molecular target: CGRP receptor, CLR I41A (HA-CLR I41A with RAMP1) (UniProt Q16602)
[26] = molecular target: CGRP receptor, CLR M42A (HA-CLR M42A with RAMP1) (UniProt Q16602)
[27] = molecular target: CGRP receptor, CLR G35A (HA-CLR G35A with RAMP1) (UniProt Q16602)
[28] = molecular target: CGRP receptor, CLR T37A (HA-CLR T37A with RAMP1) (UniProt Q16602)
[29] = molecular target: CGRP receptor, CLR Q45A (HA-CLR Q45A with RAMP1) (UniProt Q16602)
[30] = molecular target: CGRP receptor, CLR I32A (HA-CLR I32A with RAMP1) (UniProt Q16602)
[31] = tested on: CLR mutants at the AM2 receptor; assay: specific binding of [125I]-rAM to CLR mutants at the AM2 receptor; set-up: species or system human; conditions: Cos7, 4°C 1 h
Outline: (§1)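 Cos7 cells transiently cotransfected (PEI, 1 μg DNA/well total) with HA-tagged human CLR mutants plus FLAG-human RAMP2 (AM1) or untagged human RAMP3 (AM2). Cells incubated in DMEM/0.5% BSA with [125I]-rAM ([…], 30 000 cpm/well) at 4°C for 1 h, washed with ice-cold PBS, NaOH-solubilised and gamma-counted. […] Specific binding normalised to the WT mean.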

[32] = tested on: CLR mutants at the AM1 receptor; assay: specific binding of [125I]-rAM to CLR mutants at the AM1 receptor; set-up: species or system human; conditions: Cos7, 4°C 1 h
Outline: as §1

Substance: Human adrenomedullin 2 (AM2-47) (from UniProt Q7Z4H4 101-148) (peptide)
- pEC50, cAMP production in Cos7 cells [1]: 9.12
- pEC50, cAMP production in Cos7 cells [2]: 8.94
- pEC50, cAMP production in Cos7 cells [3]: 8.56
- pEC50, cAMP production in Cos7 cells [4]: 8.47
- pEC50, cAMP production in Cos7 cells [5]: 7.7
- pEC50, cAMP production in Cos7 cells [6]: 9.47
- pEC50, cAMP production in Cos7 cells [7]: 8.61
- pEC50, cAMP production in Cos7 cells [8]: 8.78
- pEC50, cAMP production in Cos7 cells; WT control paired with CLR G35A [9]: 9.09
- pEC50, cAMP production in Cos7 cells; WT control paired with CLR I32A [9]: 9.83
- pEC50, cAMP production in Cos7 cells; WT control paired with CLR I41A [9]: 9.32
- pEC50, cAMP production in Cos7 cells; WT control paired with CLR I52A [9]: 9.29
- pEC50, cAMP production in Cos7 cells; WT control paired with CLR L34A [9]: 9.42
- pEC50, cAMP production in Cos7 cells; WT control paired with CLR M42A [9]: 8.82
- pEC50, cAMP production in Cos7 cells; WT control paired with CLR Q33A [9]: 8.59
- pEC50, cAMP production in Cos7 cells; WT control paired with CLR Q45A [9]: 8.95
- pEC50, cAMP production in Cos7 cells; WT control paired with CLR T37A [9]: 9.13
- pEC50, cAMP production in Cos7 cells; WT control paired with CLR V36A [9]: 9.09
- pEC50, cAMP production in Cos7 cells [10]: 8.62
- pEC50, cAMP production in Cos7 cells [11]: 9.13
- pEC50, cAMP production in Cos7 cells [12]: 8.11
- pEC50, cAMP production in Cos7 cells [13]: 7.89
- pEC50, cAMP production in Cos7 cells [14]: 7.86
- pEC50, cAMP production in Cos7 cells [15]: 7.64
- pEC50, cAMP production in Cos7 cells [16]: 8.24
- pEC50, cAMP production in Cos7 cells [17]: 7.92
- pEC50, cAMP production in Cos7 cells [18]: 7.89
- pEC50, cAMP production in Cos7 cells [19]: 7.39
- pEC50, cAMP production in Cos7 cells [20]: 9.38
- pEC50, cAMP production in Cos7 cells [21]: 9.02
- pEC50, cAMP production in Cos7 cells; WT control paired with RAMP3 W84A [22]: 9.62
- pEC50, cAMP production in Cos7 cells; WT control paired with RAMP3 W84F [22]: 9.63
- pEC50, cAMP production in Cos7 cells [23]: 8.44
- pEC50, cAMP production in Cos7 cells; WT control paired with CLR G35A [24]: 8.4
- pEC50, cAMP production in Cos7 cells; WT control paired with CLR I32A [24]: 8.42
- pEC50, cAMP production in Cos7 cells; WT control paired with CLR I41A [24]: 8.31
- pEC50, cAMP production in Cos7 cells; WT control paired with CLR L34A [24]: 8.51
- pEC50, cAMP production in Cos7 cells; WT control paired with CLR M42A [24]: 8.33
- pEC50, cAMP production in Cos7 cells; WT control paired with CLR Q45A [24]: 8.65
- pEC50, cAMP production in Cos7 cells; WT control paired with CLR T37A [24]: 8.31
- pEC50, cAMP production in Cos7 cells; WT control paired with CLR V36A [24]: 8.42
- pEC50, cAMP production in Cos7 cells [25]: 7.23
- pEC50, cAMP production in Cos7 cells [26]: 8.27
- pEC50, cAMP production in Cos7 cells [27]: 8.04
- pEC50, cAMP production in Cos7 cells [28]: 7.47
- pEC50, cAMP production in Cos7 cells [29]: 7.97
- pEC50, cAMP production in Cos7 cells [30]: 8.52

Substance: [^125I]-rAM: rat AM (rAM) iodinated using iodobeads, purified by reverse phase HPLC; radioligand (YRQSMNQGSRSTGCRFGTCTMQKLAHQIYQFTDKDKDGMAPRNKISPQGY; ends and bridges not checked; also: 125I label, residue not given here)
- specific binding of [125I]-rAM ([31]; CLR M42A and Q45A): retained
- specific binding of [125I]-rAM ([31]; CLR T37A and I41A): abolished
- specific binding of [125I]-rAM ([32]; CLR I52A (printed 152A)): retained binding
- specific binding of [125I]-rAM ([32]; CLR M42A and Q45A): abolished
- specific binding of [125I]-rAM ([32]; CLR T37A and I41A): abolished
